Source: paper PMC8341804 (RSC Chemical Biology, 2021)

Key:
PC-3 cells [1] = assay: Peptide uptake assay; type: cell-based; settings: 5 μM FAM-labeled peptide, 4 h, fixed cells, fluorescence microscopy
How it was run: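 PC-3 cells were incubated with 5 μM 5(6)-carboxyfluorescein-labeled test compound for four hours, then imaged by fluorescence microscopy to assess intracellular distribution.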

PC-3 cells [2] = assay: PMA induced cytoskeletal remodeling assay; type: cell-based; settings: PC-3, serum starved 24 h, 5 μM peptide 4 h, 500 nM PMA 45 min
[3] = target: Protein kinase C alpha type (Homo sapiens, UniProt P17252); assay: Proteomic mass spectrometry of biotin-streptavidin pulldown; type: binding; settings: 5 µM biotin labeled peptide, A549 lysate, LC-MS/MS
How it was run: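 Cell lysates were incubated for four hours with 5 μM biotin-labeled test compound or the corresponding scrambled control, with DMSO-treated lysate as negative control. Streptavidin–agarose beads were used for pulldown, and the eluates were analysed by mass spectrometry.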

PKC = PKC substrate phosphorylation assay; type: cell-based; settings: serum starved PC-3, 1, 2.5, 5 μM peptide 4 h, PMA 5 min; n = 3
How it was run: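 Serum-starved PC-3 cells were exposed to the test compound (1, 2.5 or 5 μM) or DMSO vehicle for 4 h. A catalytic PKC inhibitor reference was given at 500 nM for 90 min. Cells were then stimulated with 500 nM PMA for 5 min, harvested and analysed by western blot for PKC substrate phosphorylation; n = 3.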

| Substance | cellular uptake / cell permeability (PC-3 cells [1]) | cell morphology after PMA stimulation (phase contrast) (PC-3 cells [2]) | Present in pulldown: Protein kinase C alpha type (PRKCA) [3] | phosphorylated PKC substrates (anti-PKC p-Serine substrate western blot) (PKC) |
| --- | --- | --- | --- | --- |
| (5/6 FAM) - β-Ala - KAS(Nle)LCFKRRK*AAK*LK (sidechain bridge or staple) [CSTAD5] | considerable permeation | predominantly maintained a flat, elongated morphology | present | dose dependent reduction |
| (5/6 FAM) - β-Ala - KAS(Nle)LCFKRRKK*AKA*K (sidechain bridge or staple) [CSTAD6] | considerable permeation | predominantly maintained a flat, elongated morphology | – | dose dependent reduction |
